Data from ChEMBL document CHEMBL3352689 (J Med Chem, 2014).
Values belong to the molecule of their own block, whether it stands above or below them.

Columns and labels:
Collagenase 3 = Collagenase 3 (Homo sapiens, UniProt P45452); experiment: Inhibition of human recombinant MMP13 using Cy3-PLGLK(Cy5Q)AR-NH2 as substrate after 40 mins by spectrofluorimetry
Liver microsome [1] = experiment: Metabolic stability in rat liver microsomes; assay type: ADME
How it was run: (§1)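 The free acid was incubated with hepatic microsomes of each species. Stability is reported as clearance in μL/min/mg microsomal protein.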

Rattus norvegicus [2] = experiment: Intrinsic clearance in iv dosed rat; assay type: ADME, organism-based; conditions: in vivo
[3] = Metabolic stability in cynomolgus monkey liver microsomes
[4] = Volume of distribution at steady state in dog at 1 mg/kg, iv; assay type: ADME, organism-based, Canis lupus familiaris; design: dose 1 mg/kg, route intravenous; conditions: in vivo, read-out: Vdss
How it was run: (§2)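 Three male animals per species. Dosing was intravenous, with the compound in DMA/PEG400 or DMSO. Steady-state volume of distribution and total body clearance were derived from plasma levels.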

[5] = Metabolic stability in rabbit liver microsomes; assay type: ADME, Oryctolagus cuniculus; how it was run: as §1
[6] = AUC in guinea pig at 3 mg/kg, po; assay type: ADME, organism-based, Cavia porcellus; design: dose 3 mg/kg, route oral; conditions: plasma
How it was run: (§3)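 Three male animals per species. The sodium salt was given as a single oral dose in 0.5% methyl cellulose. Plasma Tmax, Cmax, AUC and oral bioavailability were derived.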

[7] = AUC in rabbit at 10 mg/kg, po; assay type: ADME, organism-based, Oryctolagus cuniculus; design: dose 10 mg/kg, route oral; conditions: plasma; how it was run: as §3
Canis familiaris = experiment: Oral bioavailability in dog assessed as 4-[2-({6-Fluoro-2-[({[3-(methyloxy)phenyl]methyl}amino)-carbonyl]-4-oxo-3,4-dihydroquinazolin-5-yl}oxy)ethyl]-benzoic acid at 3 mg/kg; assay type: ADME, organism-based, Canis lupus familiaris; conditions: in vivo
How it was run: (§4)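 The free-acid form was dosed orally in 0.5% methyl cellulose at 3 mg/kg to three male animals. Oral bioavailability was calculated.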

[8] = Cmax in dog at 10 mg/kg, po; assay type: ADME, organism-based, Canis lupus familiaris; design: dose 10 mg/kg, route oral; conditions: in vivo; how it was run: as §3
[9] = Oral bioavailability in rat at 10 mg/kg; assay type: ADME, organism-based; conditions: in vivo; how it was run: as §3
[10] = Oral bioavailability in guinea pig at 3 mg/kg; assay type: ADME, organism-based, Cavia porcellus; conditions: in vivo; how it was run: as §3
[11] = Tmax in guinea pig at 3 mg/kg, po; assay type: ADME, organism-based, Cavia porcellus; design: dose 3 mg/kg, route oral; conditions: in vivo; how it was run: as §3
[12] = Oral bioavailability in rabbit at 10 mg/kg; assay type: ADME, organism-based, Oryctolagus cuniculus; conditions: in vivo; how it was run: as §3
Liver = experiment: Metabolic stability in guinea pig liver microsomes; assay type: ADME, Cavia porcellus; how it was run: as §1
[13] = Tmax in rat at 10 mg/kg, po; assay type: ADME, organism-based; design: dose 10 mg/kg, route oral; conditions: in vivo; how it was run: as §3
Cavia porcellus = experiment: Oral bioavailability in guinea pig assessed as 4-[2-({6-Fluoro-2-[({[3-(methyloxy)phenyl]methyl}amino)-carbonyl]-4-oxo-3,4-dihydroquinazolin-5-yl}oxy)ethyl]-benzoic acid at 3 mg/kg; assay type: ADME, organism-based; conditions: in vivo; how it was run: as §4
Rattus norvegicus [14] = experiment: Toxicity in rat at 200 mg/kg/day; assay type: organism-based; conditions: in vivo
Oryctolagus cuniculus = experiment: Oral bioavailability in rabbit assessed as 4-[2-({6-Fluoro-2-[({[3-(methyloxy)phenyl]methyl}amino)-carbonyl]-4-oxo-3,4-dihydroquinazolin-5-yl}oxy)ethyl]-benzoic acid at 1 mg/kg; assay type: ADME, organism-based; conditions: in vivo
How it was run: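 Rabbits, three males, received the free-acid form orally in 0.5% methyl cellulose at 1 mg/kg. Oral bioavailability was calculated.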

[15] = Total clearance in dog at 1 mg/kg, iv; assay type: ADME, organism-based, Canis lupus familiaris; design: dose 1 mg/kg, route intravenous; conditions: in vivo; how it was run: as §2
[16] = Volume of distribution at steady state in rabbit at 0.1 mg/kg, iv; conditions: in vivo, read-out: Vdss
Macaca fascicularis [17] = experiment: AUC in monkey at 1 mg/kg, po; conditions: cynomolgus monkey, plasma
[18] = Volume of distribution at steady state in rat at 1 mg/kg, iv; assay type: ADME, organism-based; design: dose 1 mg/kg, route intravenous; conditions: in vivo, read-out: Vdss; how it was run: as §2
Macaca fascicularis [19] = experiment: Oral bioavailability in monkey at 1 mg/kg; conditions: cynomolgus monkey, in vivo
Liver microsome [20] = experiment: Metabolic stability in human liver microsomes; assay type: ADME; how it was run: as §1
[21] = Cmax in guinea pig at 3 mg/kg, po; assay type: ADME, organism-based, Cavia porcellus; design: dose 3 mg/kg, route oral; conditions: in vivo; how it was run: as §3
Macaca fascicularis [22] = experiment: Total clearance in monkey at 1 mg/kg, iv; conditions: cynomolgus monkey, in vivo
[23] = Tmax in dog at 10 mg/kg, po; assay type: ADME, organism-based, Canis lupus familiaris; design: dose 10 mg/kg, route oral; conditions: in vivo; how it was run: as §3
[24] = Total clearance in rabbit at 0.1 mg/kg, iv; conditions: in vivo
[25] = AUC in rat at 10 mg/kg, po; assay type: ADME, organism-based; design: dose 10 mg/kg, route oral; conditions: plasma; how it was run: as §3
[26] = Total clearance in rat at 1 mg/kg, iv; assay type: ADME, organism-based; design: dose 1 mg/kg, route intravenous; conditions: in vivo; how it was run: as §2
[27] = Tmax in rabbit at 10 mg/kg, po; assay type: ADME, organism-based, Oryctolagus cuniculus; design: dose 10 mg/kg, route oral; conditions: in vivo; how it was run: as §3
[28] = Oral bioavailability in dog at 10 mg/kg; assay type: ADME, organism-based, Canis lupus familiaris; conditions: in vivo; how it was run: as §3
Macaca fascicularis [29] = experiment: Oral bioavailability in monkey assessed as 4-[2-({6-Fluoro-2-[({[3-(methyloxy)phenyl]methyl}amino)-carbonyl]-4-oxo-3,4-dihydroquinazolin-5-yl}oxy)ethyl]-benzoic acid at 3 mg/kg; conditions: cynomolgus monkey, in vivo
Macaca fascicularis [30] = experiment: Cmax in monkey at 1 mg/kg, po; conditions: cynomolgus monkey, in vivo
[31] = Cmax in rabbit at 10 mg/kg, po; assay type: ADME, organism-based, Oryctolagus cuniculus; design: dose 10 mg/kg, route oral; conditions: in vivo; how it was run: as §3
[32] = AUC in dog at 10 mg/kg, po; assay type: ADME, organism-based, Canis lupus familiaris; design: dose 10 mg/kg, route oral; conditions: plasma; how it was run: as §3
[33] = Cmax in rat at 10 mg/kg, po; assay type: ADME, organism-based; design: dose 10 mg/kg, route oral; conditions: in vivo; how it was run: as §3
Macaca fascicularis [34] = experiment: Tmax in monkey at 1 mg/kg, po; conditions: cynomolgus monkey, in vivo
[35] = Volume of distribution at steady state in guinea pig at 1 mg/kg, iv; assay type: ADME, organism-based, Cavia porcellus; design: dose 1 mg/kg, route intravenous; conditions: in vivo, read-out: Vdss; how it was run: as §2
[36] = Total clearance in guinea pig at 1 mg/kg, iv; assay type: ADME, organism-based, Cavia porcellus; design: dose 1 mg/kg, route intravenous; conditions: in vivo; how it was run: as §2
Rattus norvegicus [37] = experiment: Oral bioavailability in rat assessed as 4-[2-({6-Fluoro-2-[({[3-(methyloxy)phenyl]methyl}amino)-carbonyl]-4-oxo-3,4-dihydroquinazolin-5-yl}oxy)ethyl]-benzoic acid at 3 mg/kg; assay type: ADME, organism-based; conditions: in vivo; how it was run: as §4
Macaca fascicularis [38] = experiment: Volume of distribution at steady state in monkey at 1 mg/kg, iv; conditions: cynomolgus monkey, in vivo, read-out: Vdss

IC50 (Collagenase 3): 0.53 nM
SMILES: COc1cccc(CNC(=O)c2nc3cccc(Oc4ccccc4)c3c(=O)[nH]2)c1

IC50 (Collagenase 3): 0.31 nM
SMILES: COc1cccc(CNC(=O)c2nc3cccc(OCc4ccccc4)c3c(=O)[nH]2)c1

Microsomal clearance (Liver microsome [1]): 170 µL/min/mg | CL (Rattus norvegicus [2]): 28.3 mL/min/kg | IC50 (Collagenase 3): 0.69 nM
SMILES: COc1cccc(CNC(=O)c2nc3cccc(OCCc4ccccc4)c3c(=O)[nH]2)c1

IC50 (Collagenase 3): 0.52 nM
SMILES: COc1cccc(CNC(=O)c2nc3cccc(OCCCc4ccccc4)c3c(=O)[nH]2)c1

IC50 (Collagenase 3): 1.6 nM
SMILES: COc1cccc(CNC(=O)c2nc3cccc(OCCOCc4ccccc4)c3c(=O)[nH]2)c1

IC50 (Collagenase 3): 4.3 nM
SMILES: COc1cccc(CNC(=O)c2nc3cccc(NCCc4ccccc4)c3c(=O)[nH]2)c1

IC50 (Collagenase 3): 9.7 nM
SMILES: COc1cccc(CNC(=O)c2nc3cccc(SCCc4ccccc4)c3c(=O)[nH]2)c1

IC50 (Collagenase 3): 2.9 nM
SMILES: COc1cccc(CNC(=O)c2nc3cccc(CCCc4ccccc4)c3c(=O)[nH]2)c1

IC50 (Collagenase 3): 1.7 nM
SMILES: COc1cccc(CNC(=O)c2nc3cccc(COCc4ccccc4)c3c(=O)[nH]2)c1

IC50 (Collagenase 3): 16 nM
SMILES: COc1cccc(CNC(=O)c2nc3cccc(CN(C)Cc4ccccc4)c3c(=O)[nH]2)c1

IC50 (Collagenase 3): 0.16 nM
SMILES: COc1cccc(CNC(=O)c2nc3cccc(CC(=O)Nc4ccccc4)c3c(=O)[nH]2)c1

IC50 (Collagenase 3): 0.99 nM
SMILES: COc1cccc(CNC(=O)c2nc3cccc(OCCC4CCCCC4)c3c(=O)[nH]2)c1

IC50 (Collagenase 3): 34 nM
SMILES: COc1cccc(CNC(=O)c2nc3cccc(OCCN4CCCCC4)c3c(=O)[nH]2)c1

Microsomal clearance (Liver microsome [1]): 150 µL/min/mg | CL (Rattus norvegicus [2]): 17 mL/min/kg | IC50 (Collagenase 3): 0.04 nM
SMILES: COc1cccc(CNC(=O)c2nc3ccc(F)c(OCCc4ccccc4)c3c(=O)[nH]2)c1

Microsomal clearance (Liver microsome [1]): 180 µL/min/mg | CL (Rattus norvegicus [2]): 28.3 mL/min/kg | IC50 (Collagenase 3): 0.15 nM
SMILES: COc1cccc(CNC(=O)c2nc3ccc(F)c(OCCc4ccc(F)cc4)c3c(=O)[nH]2)c1

Microsomal clearance (Liver microsome [1]): 140 µL/min/mg | CL (Rattus norvegicus [2]): 233 mL/min/kg | IC50 (Collagenase 3): 0.03 nM
SMILES: COc1cccc(CNC(=O)c2nc3ccc(F)c(OCCc4ccc(N)cc4)c3c(=O)[nH]2)c1

Stability [3]: 2 µL/min/mg | Vd [4]: 0.731 L/kg | Stability [5]: 3 µL/min/mg | AUC [6]: 1410 ng·h/mL | AUC [7]: 15700 ng·h/mL | F (Canis familiaris): 3% | Cmax [8]: 3870 ng/mL | bioavailability [9]: 23% | bioavailability [10]: 74% | Tmax [11]: 0.5 h | bioavailability [12]: 35% | Stability (Liver): 1 µL/min/mg | Tmax [13]: 0.25 h | F (Cavia porcellus): 6.3% | F (Oryctolagus cuniculus): 11% | clearance [15]: 3.08 mL/min/kg | Vd [16]: 1.14 L/kg | AUC (Macaca fascicularis [17]): 456 ng·h/mL | Vd [18]: 0.995 L/kg | bioavailability (Macaca fascicularis [19]): 45% | Stability (Liver microsome [20]): 3 µL/min/mg | Cmax [21]: 439 ng/mL | clearance (Macaca fascicularis [22]): 20.9 mL/min/kg | Tmax [23]: 1.7 h | clearance [24]: 3.7 mL/min/kg | AUC [25]: 1600 ng·h/mL | clearance [26]: 34.6 mL/min/kg | Tmax [27]: 1.8 h | bioavailability [28]: 58% | F (Macaca fascicularis [29]): 1.5% | Cmax (Macaca fascicularis [30]): 45 ng/mL | Cmax [31]: 2290 ng/mL | AUC [32]: 31800 ng·h/mL | Cmax [33]: 439 ng/mL | Tmax (Macaca fascicularis [34]): 2.8 h | Vd [35]: 5.39 L/kg | clearance [36]: 26.9 mL/min/kg | F (Rattus norvegicus [37]): 4.9% | Vd (Macaca fascicularis [38]): 7.03 L/kg
SMILES: COc1cccc(CNC(=O)c2nc3ccc(F)c(OCCc4ccc(C(=O)[O-])cc4)c3c(=O)[nH]2)c1.[Na+]
Activity (Rattus norvegicus [14]): Non-toxic
